Calls of active or inactive are those of the source.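 Rule for the calls: active = IC50 at or below 20 µM; inactive = the rest.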

Sequence of Bcl-2-like protein 10 (Homo sapiens) (Q9HD36 whole entry, looked up): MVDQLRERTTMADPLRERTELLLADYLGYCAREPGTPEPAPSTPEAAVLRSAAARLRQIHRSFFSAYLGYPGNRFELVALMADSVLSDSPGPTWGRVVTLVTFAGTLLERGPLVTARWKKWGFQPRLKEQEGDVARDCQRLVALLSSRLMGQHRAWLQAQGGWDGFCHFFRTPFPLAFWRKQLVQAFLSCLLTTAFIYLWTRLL

In this assay the target is Bcl-2-like protein 10 (Homo sapiens) (UniProt Q9HD36). As to the kind of experiment: small molecules blocking Bcl-B/Bim BH3 binding – biochemical, fluorescence polarization, GST-Bcl-B, FITC-Bim, SAR follow-up (AID 588575). The settings on record: GST-Bcl-B / FITC-Bim peptide. A digest of the protocol:
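material = recombinant GST-Bcl-B protein without C-terminal transmembrane region | probe or stimulus = FITC-Bim peptide probe | compound dosing = 10 concentrations, 2-fold steps | schedule = 20 min at 4 °C preincubation, 10 min probe step at room temperature | detection = fluorescence polarization, excitation 485 nm, emission 530 nm | evaluation = IC50 via sigmoidal curve fitting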
For orientation: Fluorescence polarisation rises when a labelled molecule tumbles more slowly, as on binding a larger partner.
One may read the IC50 as the point on the concentration scale where inhibition reaches its midpoint. With `O=c1c2c(nc3n1CCS3)-c1ccccc1CC21CCCCC1`, the IC50 was > 20 µM (inactive).
Next, `COc1ccc(Cn2c(=O)c3c(n4cnnc24)-c2cc(C)ccc2CC3(C)C)cc1`: 8.29 µM; `CC1(C)Cc2ccccc2-c2c1c(=O)n(Cc1ccccc1)c1nnnn21`: > 20 µM (inactive); `O=c1c2c(-c3ccccc3)n3ncnc3nc2ccn1-n1cnnc1`: > 20 µM (inactive).
Next, `COc1ccc2c(c1)-c1c(c(=O)n(Cc3ccc(F)cc3)c3nnnn13)C(C)(C)C2`: > 20 µM (inactive); `O=c1c2c(n3nnnc3n1Cc1ccccc1)-c1cc(F)ccc1CC21CCCCC1`: 0.775 µM; `O=C1CC(c2ccc(F)cc2)CC2=C1C(c1cccc(Cl)c1)n1ncnc1N2` (stereo not drawn): > 20 µM (inactive).
To `Cc1ccc2c(c1)-c1c(c(=O)n(Cc3ccc(F)cc3)c3nncn13)C1(CCCCC1)C2` belongs 0.6 µM; to `O=c1c2c(nc3[nH]ncn13)-c1ccccc1CC21CCCC1`, > 20 µM (inactive).
Regarding `COc1ccc2c(c1)-c1c(c(=O)n(Cc3ccc(Cl)cc3)c3nnnn13)C1(CCCC1)C2`, the IC50 is > 20 µM (inactive).
To `Cc1ccc2c(c1)-c1c(c(=O)n(Cc3ccccc3)c3nncn13)C(C)(C)C2` belongs > 20 µM (inactive).
For the molecule `COc1ccc2c(c1)-c1c(c(=O)n(Cc3ccccc3)c3nncn13)C1(CCCC1)C2`, the IC50 was > 20 µM (inactive).
Next, `C=C(C)Cn1c(=O)c2c(n3nnnc13)-c1ccccc1CC21CCCC1`: > 20 µM (inactive); `COc1ccc2c(c1)-c1c(c(=O)n(Cc3ccc(Cl)cc3)c3nncn13)C1(CCCC1)C2`: > 20 µM (inactive).
Next, `CC1(C)Cc2ccccc2-c2nc3nn[nH]n3c(=O)c21`: > 20 µM (inactive).
To `O=c1c2ccccc2nc2n1C1(CCCC1)Cc1ccccc1-2` belongs > 20 µM (inactive); to `CC1(C)Cc2ccccc2-c2c1c(=O)n(Cc1ccccc1)c1nncn21`, > 20 µM (inactive).
As for `Cc1ccc2c(c1)-c1c(c(=O)n(Cc3ccc(Cl)cc3)c3nncn13)C1(CCCCC1)C2`, the IC50 was > 20 µM (inactive).
Next, `COc1ccc2c(c1)-c1c(c(=O)n(Cc3ccccc3)c3nnnn13)C(C)(C)C2`: 4.03 µM.
On to `O=c1c2c(n3nnnc3n1Cc1ccccc1)-c1cc(F)ccc1CC21CCCC1`, for which the IC50 is > 20 µM (inactive).
Next, `O=c1c2c(n3cnnc3n1C1CCCCC1)-c1ccccc1CC21CCCCC1`: > 20 µM (inactive); `O=c1c2c(n3nnnc3n1Cc1ccc(Cl)cc1)-c1ccccc1CC21CCCC1`: 2.11 µM.
Next, `O=c1c2cnc3ncnn3c2ccn1CCc1cnc[nH]1`: > 20 µM (inactive); `Cc1ccc2c(c1)-c1c(c(=O)n(Cc3ccccc3)c3nnnn13)C(C)(C)C2`: 5.77 µM.
In the case of `COc1ccc2c(c1)-c1c(c(=O)n(Cc3ccc(Cl)cc3)c3nncn13)C(C)(C)C2`, the IC50 is > 20 µM (inactive).
To `O=c1c2c(nc3[nH]ncn13)-c1ccccc1CC21CCCCC1` belongs > 20 µM (inactive).
Take `Cc1ccc2c(c1)-c1c(c(=O)n(Cc3ccccc3)c3nnnn13)C1(CCCCC1)C2`: the IC50 is 13.6 µM.
Regarding `Cn1c(=O)c2c(n3cnnc13)-c1ccccc1CC21CCCC1`, the IC50 was > 20 µM (inactive).
Next, `O=c1c2c(n3cnnc3n1Cc1ccc(Cl)cc1)-c1ccccc1CC21CCCC1`: 3.4 µM; `O=c1[nH]c(NCCCO)nc2c1C1(CCCCC1)Cc1ccccc1-2`: > 20 µM (inactive); `O=c1c2c(n3nnnc3n1Cc1ccccc1)-c1ccccc1CC21CCCC1`: 3.34 µM.
To `O=c1c2c(n3nnnc3n1Cc1ccccc1)-c1ccccc1CC21CCCCC1` belongs 4.15 µM; to `COc1ccc2c(c1)-c1c(c(=O)n(Cc3ccccc3)c3nnnn13)C1(CCCC1)C2`, > 20 µM (inactive); to `O=c1c2c(n3cnnc3n1Cc1ccccc1)-c1ccccc1CC21CCCCC1`, > 20 µM (inactive).
Next, `Cn1c(NCCO)nc2c(c1=O)C1(CCCCC1)Cc1ccccc1-2`: > 20 µM (inactive).
With `c1ccc(OCc2nc3c4c(ncn3n2)-c2ccccc2CC42CCCC2)cc1`, the IC50 was > 20 µM (inactive).
Next, `COc1ccc(Cn2c(=O)c3c(n4nnnc24)-c2ccccc2CC32CCCC2)cc1`: 0.386 µM.
To `COc1ccc2c(c1)-c1c(c(=O)n(Cc3ccc(Cl)cc3)c3nnnn13)C(C)(C)C2` belongs > 20 µM (inactive); to `Cc1ccc2c(c1)-c1c(c(=O)n(Cc3ccccc3)c3nncn13)C1(CCCCC1)C2`, 4.92 µM.
Next, `Cn1c(=S)[nH]c2c(c1=O)C1(CCCCC1)Cc1ccccc1-2`: > 20 µM (inactive); `O=c1c2c(-c3ccccc3)n3ncnc3nc2ccn1-c1ccccc1`: > 20 µM (inactive); `C=C(C)Cn1c(=O)c2c(n3cnnc13)-c1ccccc1CC21CCCC1`: > 20 µM (inactive).
Consider `O=c1c2ccccc2nc2n1C1(CCCCC1)Cc1ccccc1-2`, for which the IC50 is > 20 µM (inactive).
Next, `CC1CC(=O)C2=C(C1)Nc1ncnn1C2c1cccnc1` (stereo not drawn): > 20 µM (inactive).
Next, `O=C1CCCC2=C1C(c1cc(Br)ccc1F)n1ncnc1N2` (stereo not drawn): > 20 µM (inactive); `O=c1[nH]c(CN2CCOCC2)nc2c1C1(CCCC1)Cc1ccccc1-2`: > 20 µM (inactive); `CC1(C)CC(n2c(=S)[nH]c3c(c2=O)C2(CCCC2)Cc2ccccc2-3)CCO1` (stereo not drawn): > 20 µM (inactive).
To `COc1ccc(Cn2c(=O)c3c(n4nnnc24)-c2cc(C)ccc2CC3(C)C)cc1` belongs 3.94 µM; to `O=C1CC(c2ccccc2F)c2c(n3ncnc3[nH]c2=O)N1` (stereo not drawn), > 20 µM (inactive); to `COc1ccc2c(c1)-c1c(c(=O)n(Cc3ccccc3)c3nncn13)C(C)(C)C2`, > 20 µM (inactive).
Turning to `COc1ccc2c(c1)-c1c(c(=O)n(Cc3ccc(F)cc3)c3nncn13)C(C)(C)C2`, the IC50 is > 20 µM (inactive).
Next, `O=c1c2c(n3nnnc3n1Cc1ccc(F)cc1)-c1ccccc1CC21CCCC1`: 1.56 µM; `O=c1c2cnc3nc(-c4ccccc4)nn3c2ccn1CCc1cnc[nH]1`: > 20 µM (inactive); `Cc1ccc2c(c1)-c1c(c(=O)n(Cc3ccc(Cl)cc3)c3nnnn13)C1(CCCCC1)C2`: > 20 µM (inactive).
Next, `O=c1c2c(n3cnnc3n1Cc1ccccc1)-c1ccccc1CC21CCCC1`: 5.19 µM; `O=c1[nH]c(CN2CCCC2)nc2c1C1(CCCC1)Cc1ccccc1-2`: > 20 µM (inactive).
Take `O=c1c2c(n3nnnc3n1-c1ccccc1)-c1ccccc1CC21CCCC1`: the IC50 is > 20 µM (inactive).
Next, `Cc1ccc2c(c1)-c1c(c(=O)n(Cc3ccc(F)cc3)c3nnnn13)C1(CCCCC1)C2`: 8.14 µM.
